Experimental data taken from ChEMBL document CHEMBL1142515, “Synthesis and evaluation of structurally constrained quinazolinone derivatives as potent and selective histamine H3 receptor inverse agonists” (J Med Chem, 2008).
pIC50, pKi: −log10 of the molar value.

Assays:
[1] = test system: Rhesus monkey; experiment: Oral bioavailability in rhesus monkey at 1 mg/kg; type: ADME, organism-based, Macaca mulatta; conditions: in vivo
Summary of the method: (§1)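 Male SD rats, male Beagle dogs, male rhesus monkeys given single doses iv (PEG400/EtOH/H2O 50/10/40) or po by gavage (0.5% methylcellulose suspension). Rats 1 mg/kg iv and 3 mg/kg po; dogs and monkeys 0.3 mg/kg iv and 1 mg/kg po. Plasma sampled at multiple times up to 24 h, deproteinized with ethanol plus internal standard. Mean of n = 3 animals/dose.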

[2] = test system: LLC-PK1; experiment: Ratio of permeability from apical to basolateral side over basolateral to apical side in pig LLC-PK1 cells expressing mouse MDR1a; type: ADME, cell-based, Sus scrofa
[3] = target: Voltage-gated inwardly rectifying potassium channel KCNH2 (Homo sapiens, UniProt Q12809); experiment: Antagonist activity at human ERG in HEK293 cells assessed as inhibition of [35S]N-[(4R)-1'-[(2R)-6-cyano-1,2,3,4-tetrahydro-2-naphthalenyl]-3,4-dihydro-4-hydroxyspiro[2H-1-benzopyran-2,4'-piperidin]-6-yl]methanesulfonamide binding
Sequence of Voltage-gated inwardly rectifying potassium channel KCNH2 (Q12809 whole entry): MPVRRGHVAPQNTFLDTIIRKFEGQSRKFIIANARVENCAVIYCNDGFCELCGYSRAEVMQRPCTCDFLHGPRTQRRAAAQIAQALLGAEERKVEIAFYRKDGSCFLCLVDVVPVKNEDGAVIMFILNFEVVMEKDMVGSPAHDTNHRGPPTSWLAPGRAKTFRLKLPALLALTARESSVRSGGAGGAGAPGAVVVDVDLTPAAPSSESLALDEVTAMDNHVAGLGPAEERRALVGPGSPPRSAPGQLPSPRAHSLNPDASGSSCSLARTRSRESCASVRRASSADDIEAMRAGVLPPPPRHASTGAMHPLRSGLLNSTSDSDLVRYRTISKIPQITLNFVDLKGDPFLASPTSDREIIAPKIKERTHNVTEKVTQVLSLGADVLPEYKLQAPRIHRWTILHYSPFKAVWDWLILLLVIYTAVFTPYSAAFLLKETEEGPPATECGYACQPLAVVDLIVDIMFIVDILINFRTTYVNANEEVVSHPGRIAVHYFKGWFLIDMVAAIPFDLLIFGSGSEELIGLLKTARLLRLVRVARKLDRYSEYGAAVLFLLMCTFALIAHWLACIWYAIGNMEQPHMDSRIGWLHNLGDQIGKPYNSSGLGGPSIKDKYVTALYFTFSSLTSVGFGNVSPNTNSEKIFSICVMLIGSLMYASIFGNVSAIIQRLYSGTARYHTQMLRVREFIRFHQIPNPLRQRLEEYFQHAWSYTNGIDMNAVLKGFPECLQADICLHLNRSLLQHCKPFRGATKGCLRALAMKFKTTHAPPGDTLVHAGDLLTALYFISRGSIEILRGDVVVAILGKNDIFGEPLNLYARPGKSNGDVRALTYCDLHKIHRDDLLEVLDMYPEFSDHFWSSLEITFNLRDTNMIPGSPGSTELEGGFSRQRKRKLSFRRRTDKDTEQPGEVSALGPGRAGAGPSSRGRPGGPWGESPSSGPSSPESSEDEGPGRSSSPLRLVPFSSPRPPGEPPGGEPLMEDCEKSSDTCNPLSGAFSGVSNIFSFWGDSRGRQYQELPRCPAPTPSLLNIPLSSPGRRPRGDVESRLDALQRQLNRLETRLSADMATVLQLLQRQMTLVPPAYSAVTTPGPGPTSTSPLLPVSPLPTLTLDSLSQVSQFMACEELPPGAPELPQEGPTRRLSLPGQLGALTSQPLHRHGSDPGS

[4] = Cmax in Sprague-Dawley rat at 1 mg/kg, iv and 3 mg/kg, po; type: ADME, organism-based; conditions: in vivo; summary of the method: as §1
[5] = Plasma concentration in Sprague-Dawley rat at 10 mg/kg, po after 2 hrs; type: ADME, organism-based; parameters: dose 10 mg/kg, route oral
Summary of the method: (§2)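 Male SD rats dosed orally at 10 mg/kg. Plasma, brain and CSF concentrations determined 2 h after dosing. Brain/plasma ratio taken from these levels. Mean of n = 3 animals.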

[6] = Plasma clearance in Sprague-Dawley rat at 1 mg/kg, iv; type: ADME, organism-based; parameters: dose 1 mg/kg, route intravenous; summary of the method: as §1
[7] = target: Histamine H3 receptor (Rattus norvegicus, UniProt Q9QYN8); experiment: Displacement of [3H]N-alpha-methylhistamine from rat recombinant histamine H3 receptor expressed in HEK293 cells; type: cell-based
Sequence of Histamine H3 receptor (Rattus norvegicus, UniProt Q9QYN8) (Q9QYN8 whole entry): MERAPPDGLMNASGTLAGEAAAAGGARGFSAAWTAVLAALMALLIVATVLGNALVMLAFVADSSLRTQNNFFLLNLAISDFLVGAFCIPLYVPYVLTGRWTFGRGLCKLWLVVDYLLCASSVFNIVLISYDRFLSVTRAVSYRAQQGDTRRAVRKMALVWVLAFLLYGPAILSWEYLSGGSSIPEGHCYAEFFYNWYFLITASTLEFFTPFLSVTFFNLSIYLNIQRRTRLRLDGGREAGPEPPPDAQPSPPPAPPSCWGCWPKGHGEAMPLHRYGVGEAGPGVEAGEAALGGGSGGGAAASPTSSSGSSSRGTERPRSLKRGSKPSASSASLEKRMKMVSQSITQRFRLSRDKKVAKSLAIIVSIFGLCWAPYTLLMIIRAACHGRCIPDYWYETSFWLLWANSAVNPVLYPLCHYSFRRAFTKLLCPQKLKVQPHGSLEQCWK

[8] = Ratio of drug level in cerebrospinal fluid to brain in Sprague-Dawley rat at 10 mg/kg, po after 2 hrs; type: ADME, organism-based, CSF/Brain; parameters: dose 10 mg/kg, route oral; conditions: in vivo
[9] = Cmax in rhesus monkey at 0.3 mg/kg, iv and 1 mg/kg, po; type: ADME, organism-based, Macaca mulatta; conditions: in vivo; summary of the method: as §1
[10] = target: T1, Histamine H3 receptor (Homo sapiens, UniProt Q9Y5N1); experiment: Displacement of [3H]N-alpha-methylhistamine from human recombinant histamine H3 receptor expressed in CHO-K1 cells; type: cell-based
T1 sequence (Q9Y5N1 whole entry): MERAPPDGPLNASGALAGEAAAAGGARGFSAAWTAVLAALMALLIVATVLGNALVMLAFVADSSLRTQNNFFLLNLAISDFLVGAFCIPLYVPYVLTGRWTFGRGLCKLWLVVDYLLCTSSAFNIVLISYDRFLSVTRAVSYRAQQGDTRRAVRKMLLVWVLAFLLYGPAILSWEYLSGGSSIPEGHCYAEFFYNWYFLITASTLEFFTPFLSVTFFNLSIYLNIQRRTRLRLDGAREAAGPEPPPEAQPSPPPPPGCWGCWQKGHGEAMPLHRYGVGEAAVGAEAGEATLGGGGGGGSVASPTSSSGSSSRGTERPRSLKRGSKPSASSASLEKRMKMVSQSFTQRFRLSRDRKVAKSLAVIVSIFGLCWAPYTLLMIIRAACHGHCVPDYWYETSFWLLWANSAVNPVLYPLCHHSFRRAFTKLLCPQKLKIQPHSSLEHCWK

[11] = Drug level in Sprague-Dawley rat cerebrospinal fluid at 10 mg/kg, po after 2 hrs; type: ADME, organism-based; parameters: dose 10 mg/kg, route oral; conditions: read-out: Drug uptake; summary of the method: as §2
[12] = Cmax in Beagle dog at 0.3 mg/kg, iv and 1 mg/kg, po; type: ADME, organism-based, Canis lupus familiaris; conditions: in vivo; summary of the method: as §1
[13] = test system: Rhesus monkey; experiment: AUC (0 to infinity) in rhesus monkey at 1 mg/kg, po; type: ADME, organism-based, Macaca mulatta, Plasma; parameters: time infinity, dose 1 mg/kg, route oral; conditions: in vivo; summary of the method: as §1
[14] = test system: Canis familiaris; experiment: (§3) Oral bioavailability in Beagle dog at 1 mg/kg; type: ADME, organism-based, Canis lupus familiaris; conditions: in vivo; summary of the method: as §1
[15] = target: Histamine H3 receptor (Mus musculus, UniProt P58406); experiment: Displacement of [3H]N-alpha-methylhistamine from mouse recombinant histamine H3 receptor
Sequence of Histamine H3 receptor (Mus musculus, UniProt P58406) (P58406 whole entry): as the sequence (Q9QYN8 whole entry) above, with T15A, A286T, A290G, R387H, I389V counted along it

[16] = AUC (0 to infinity) in Sprague-Dawley rat at 3 mg/kg, po; type: ADME, organism-based; parameters: time infinity, dose 3 mg/kg, route oral; conditions: plasma; summary of the method: as §1
[17] = Oral bioavailability in Sprague-Dawley rat at 3 mg/kg; type: ADME, organism-based; conditions: in vivo; summary of the method: as §1
[18] = test system: Canis familiaris; experiment: (§4) AUC (0 to infinity) in Beagle dog at 1 mg/kg, po; type: ADME, organism-based, Canis lupus familiaris, Plasma; parameters: time infinity, dose 1 mg/kg, route oral; conditions: in vivo; summary of the method: as §1
[19] = Ratio of drug level in brain to plasma in Sprague-Dawley rat at 10 mg/kg, po after 2 hrs; type: ADME, organism-based; parameters: dose 10 mg/kg, route oral; conditions: read-out: BPR; summary of the method: as §2
[20] = test system: Brain; experiment: Drug level in Sprague-Dawley rat brain at 10 mg/kg, po after 2 hrs; type: ADME, organism-based; parameters: dose 10 mg/kg, route oral; conditions: in vivo; summary of the method: as §2
[21] = target: T1, Histamine H3 receptor; experiment: Antagonist activity at human cloned histamine H3 receptor expressed in CHO-K1 cells assessed as inhibition of R-alpha-methylhistamine-induced [35S]GTPgammaS binding; type: functional, cell-based
[22] = test system: LLC-PK1; experiment: Ratio of permeability from apical to basolateral side over basolateral to apical side in pig LLC-PK1 cells expressing human MDR1; type: ADME, cell-based, Sus scrofa
[23] = test system: Rattus norvegicus; experiment: Ex vivo receptor occupancy of histamine H3 receptor in Sprague-Dawley rat assessed as drug level in brain at 1 mg/kg, po after 2 hrs; type: functional
Summary of the method: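 Male SD rats given vehicle or 1 mg/kg compound by oral gavage and decapitated at 2 h. Striatal sections (20 μm) incubated 10 min at room temperature with 400 pM tritiated H3 inverse agonist radioligand in sodium phosphate buffer. Nonspecific binding defined with 10 μM R-α-methylhistamine. Beta-Imager exposure 6 h. Drug levels measured by LC-MS/MS.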

[24] = Ratio of drug level brain to plasma in wild type mdr1a (+/+) CF1 mouse at 0.3 mg/kg, po after 2 hrs; type: ADME, organism-based; parameters: dose 0.3 mg/kg, route oral; conditions: read-out: BPR
Summary of the method: (§5)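 Female mdr1a (+/+) and mdr1a (−/−) CF-1 mice dosed by oral gavage. Terminal blood and whole brain collected 2 h later. Brain homogenized by ultrasonication in 4 volumes water. Plasma and brain deproteinized with ethanol plus internal standard, then measured by LC-MS/MS (positive ESI, MRM). Mean ± SE, n = 3. Brain/plasma ratios calculated from mean values.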

[25] = test system: Mus musculus; experiment: Ex vivo receptor occupancy of histamine H3 receptor expressed in po dosed MDR1a deficient CF1 mouse plasma assessed by brain occupancy/brain to plasma ratio after 2 hrs; type: functional
Summary of the method: (§6)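 Female wild-type and mdr1a (−/−) CF-1 mice given vehicle or compound po (0.1–3 mg/kg) and decapitated at 2 h. Coronal striatal sections (20 μm) incubated 10 min at room temperature with 400 pM tritiated quinazolinone H3 inverse agonist radioligand in sodium phosphate buffer. Nonspecific binding defined with 10 μM R-α-methylhistamine. Sections imaged 6 h by beta-Imager. Brain Occ90 obtained from occupancy versus brain concentration. Plasma Occ90 = brain Occ90/brain-to-plasma ratio.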

[26] = Plasma clearance in Beagle dog at 0.3 mg/kg, iv; type: ADME, organism-based, Canis lupus familiaris; parameters: dose 0.3 mg/kg, route intravenous; summary of the method: as §1
[27] = test system: Mus musculus; experiment: Ex vivo receptor occupancy of histamine H3 receptor expressed in wild type po dosed CF1 mouse brain after 2 hrs; type: functional; summary of the method: as §6
[28] = test system: Mus musculus; experiment: Ex vivo receptor occupancy of histamine H3 receptor expressed in po dosed wild type CF1 mouse plasma assessed by brain occupancy/brain to plasma ratio after 2 hrs; type: functional; summary of the method: as §6
[29] = target: Histamine H4 receptor (Homo sapiens, UniProt Q9H3N8); experiment: Inhibition of human histamine H4 receptor
Sequence of Histamine H4 receptor (Q9H3N8 whole entry): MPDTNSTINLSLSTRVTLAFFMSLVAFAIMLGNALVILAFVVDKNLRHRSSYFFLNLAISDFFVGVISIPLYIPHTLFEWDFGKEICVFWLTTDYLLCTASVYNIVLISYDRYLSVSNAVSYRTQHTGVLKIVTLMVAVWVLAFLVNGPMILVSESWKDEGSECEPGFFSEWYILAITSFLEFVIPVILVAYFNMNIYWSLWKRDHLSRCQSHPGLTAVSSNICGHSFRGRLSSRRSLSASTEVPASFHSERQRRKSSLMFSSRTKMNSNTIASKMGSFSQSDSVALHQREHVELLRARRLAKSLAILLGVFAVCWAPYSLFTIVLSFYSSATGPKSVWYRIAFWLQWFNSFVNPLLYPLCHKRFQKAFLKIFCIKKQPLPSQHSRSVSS

[30] = target: Histamine H1 receptor (Homo sapiens, UniProt P35367); experiment: Inhibition of human histamine H1 receptor
Sequence of Histamine H1 receptor (P35367 whole entry): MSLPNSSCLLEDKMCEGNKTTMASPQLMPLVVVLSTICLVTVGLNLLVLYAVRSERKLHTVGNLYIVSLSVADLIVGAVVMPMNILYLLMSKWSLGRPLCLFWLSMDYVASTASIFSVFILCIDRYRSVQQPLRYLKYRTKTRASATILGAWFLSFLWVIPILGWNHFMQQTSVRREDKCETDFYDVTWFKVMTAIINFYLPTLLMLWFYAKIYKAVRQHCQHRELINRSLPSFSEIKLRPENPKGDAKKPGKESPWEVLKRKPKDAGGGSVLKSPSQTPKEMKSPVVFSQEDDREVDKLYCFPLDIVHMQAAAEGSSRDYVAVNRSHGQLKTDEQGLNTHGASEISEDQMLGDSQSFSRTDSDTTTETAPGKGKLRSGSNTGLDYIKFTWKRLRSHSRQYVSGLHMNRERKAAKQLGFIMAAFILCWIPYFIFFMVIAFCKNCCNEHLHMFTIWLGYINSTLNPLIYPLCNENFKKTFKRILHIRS

[31] = test system: Rattus norvegicus; experiment: Increase in tele-methylhistamine level in po dosed Sprague-Dawley rat brain after 2 hrs relative to control; type: functional, organism-based
Summary of the method: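 Male SD rats given vehicle (0.5% methylcellulose) or compound po at 1, 3, 10 mg/kg, co-dosed with pargyline ip. Decapitated at 2 h and brains homogenized. tele-Methylhistamine measured by HPLC with fluorometry after solid-phase extraction. Mean ± SE from five experiments. Compared with vehicle by ANOVA with Dunnett's test.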

[32] = test system: Brain; experiment: Ex vivo drug level in wild type mdr1a (+/+) CF1 mouse brain at 0.3 mg/kg, po after 2 hrs; type: ADME, organism-based; parameters: dose 0.3 mg/kg, route oral; summary of the method: as §5
[33] = Ratio of drug level brain to plasma in mdr1a (-/-) deficient CF1 mouse at 0.3 mg/kg, po after 2 hrs; type: ADME, organism-based; parameters: dose 0.3 mg/kg, route oral; conditions: read-out: BPR; summary of the method: as §5
[34] = Ex vivo drug level in mdr1a (-/-) deficient CF1 mouse plasma at 0.3 mg/kg, po after 2 hrs; type: ADME, organism-based; parameters: dose 0.3 mg/kg, route oral; conditions: read-out: Drug uptake; summary of the method: as §5
[35] = test system: Brain; experiment: Ex vivo drug level in mdr1a (-/-) deficient CF1 mouse brain at 0.3 mg/kg, po after 2 hrs; type: ADME, organism-based; parameters: dose 0.3 mg/kg, route oral; summary of the method: as §5
[36] = Ex vivo drug level in wild type mdr1a (+/+) CF1 mouse plasma at 0.3 mg/kg, po after 2 hrs; type: ADME, organism-based; parameters: dose 0.3 mg/kg, route oral; conditions: read-out: Drug uptake; summary of the method: as §5
[37] = as §3; type: ADME, organism-based, Canis lupus familiaris; conditions: Beagle, in vivo; summary of the method: as §1
[38] = as §4; type: ADME, organism-based, Canis lupus familiaris, Plasma; parameters: time infinity, dose 1 mg/kg, route oral; conditions: Beagle, plasma; summary of the method: as §1
[39] = target: Histamine H2 receptor (Homo sapiens, UniProt P25021); experiment: Inhibition of human histamine H2 receptor
Sequence of Histamine H2 receptor (P25021 whole entry): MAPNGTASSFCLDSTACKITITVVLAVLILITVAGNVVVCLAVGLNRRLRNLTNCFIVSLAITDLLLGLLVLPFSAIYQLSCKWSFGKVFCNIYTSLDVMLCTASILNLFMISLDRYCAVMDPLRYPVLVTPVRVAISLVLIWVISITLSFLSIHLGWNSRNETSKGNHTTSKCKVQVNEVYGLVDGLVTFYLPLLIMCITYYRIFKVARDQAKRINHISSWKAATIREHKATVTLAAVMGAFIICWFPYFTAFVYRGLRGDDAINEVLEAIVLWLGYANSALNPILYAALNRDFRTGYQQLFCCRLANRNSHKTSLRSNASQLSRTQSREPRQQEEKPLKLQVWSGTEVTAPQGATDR

SMILES: Cc1cccc2nc(C)n(-c3ccc(OC4CCN(C5CCC5)CC4)cc3)c(=O)c12
- F [1]: 1%
- Ratio [2]: 1
- pIC50 [3]: < 5.00
- Cmax [4]: 560 nM
- concentration at 2 h [5]: 1400 nM
- clearance [6]: 25 mL/min/kg
- pKi [7]: 8.74
- Ratio [8]: 0.03
- Cmax [9]: 20 nM
- pKi [10]: 8.77
- concentration at 2 h [11]: 100 nM
- Cmax [12]: 1100 nM
- AUC [13]: 0.08 µM·h
- F [14]: 76%
- pKi [15]: 8.41
- AUC(0-inf) [16]: 2.33 µM·h
- bioavailability [17]: 40%
- AUC [18]: 5.6 µM·h
- Kp at 2 h [19]: 2.3
- Drug uptake [20]: 3.2 nmol/g
- pIC50 [21]: 9.57
- Ratio [22]: 0.9

SMILES: CCN1CCC(Oc2ccc(-n3c(C)nc4ccccc4c3=O)cc2)CC1
- pIC50 [21]: 7.31

SMILES: Cc1nc2cccc(F)c2c(=O)n1-c1ccc(OC2CCN(C3CCC3)CC2)cc1
- F [1]: 37%
- Activity [23]: >90%
- Ratio [2]: 1.8
- Kp at 2 h [24]: 1.9
- Occ90 [25]: 30 nM
- clearance [26]: 44 mL/min/kg
- pIC50 [3]: < 5.00
- Cmax [4]: 1300 nM
- Occ90 [27]: 0.28 nmol/g
- Occ90 [28]: 144 nM
- concentration at 2 h [5]: 2400 nM
- clearance [6]: 11 mL/min/kg
- pKi [7]: 8.22
- pIC50 [29]: < 5.00
- Ratio [8]: 0.13
- pIC50 [30]: < 5.00
- Cmax [9]: 380 nM
- Activity [31]: Dose-dependent effect
- Drug uptake [32]: 0.062 nmol/g
- pKi [10]: 8.17
- Kp at 2 h [33]: 9.4
- concentration at 2 h [11]: 950 nM
- concentration at 2 h [34]: 28 nM
- Cmax [12]: 20 nM
- Drug uptake [35]: 0.26 nmol/g
- concentration at 2 h [36]: 32 nM
- AUC [13]: 1.7 µM·h
- bioavailability [37]: 4.8%
- pKi [15]: 8.08
- AUC(0-inf) [16]: 6.2 µM·h
- bioavailability [17]: 53%
- AUC(0-inf) [38]: 0.05 µM·h
- Kp at 2 h [19]: 3.2
- pIC50 [39]: < 5.00
- Drug uptake [20]: 7.6 nmol/g
- pIC50 [21]: 9.26
- Ratio [22]: 1

SMILES: Cc1nc2ccccc2c(=O)n1-c1ccc(OC2CCC(N3CCCC3)C2)cc1 (stereo in doubt; 3a)
- pIC50 [3]: < 5.00
- pIC50 [21]: 8.47

SMILES: Cc1nc2ccccc2c(=O)n1-c1ccc(O[C@H]2CC[C@@H](N3CCCC3)CC2)cc1
- pIC50 [21]: 8.00

SMILES: Cc1nc2c(F)cccc2c(=O)n1-c1ccc(OC2CCN(C3CCC3)CC2)cc1
- pIC50 [21]: 9.08

SMILES: CCCN1CCC(Oc2ccc(-n3c(C)nc4ccccc4c3=O)cc2)CC1
- pIC50 [21]: 7.22

SMILES: Cc1nc2ccccc2c(=O)n1-c1ccc(OC2CCN(C3CCC3)CC2)cc1
- pIC50 [3]: < 5.00
- pIC50 [21]: 8.82

SMILES: Cc1nc2cc(Cl)ccc2c(=O)n1-c1ccc(OC2CCN(C3CCC3)CC2)cc1
- pIC50 [3]: 5.41
- pIC50 [21]: 8.52
